Drawing on ChEMBL document CHEMBL1132234, “Simplified pepstatins: synthesis and evaluation of N-terminally modified analogues” (J Med Chem, 1999), this text covers IC50 for ten molecules.

The nature of assay [1]: (§1) The compound was tested for inhibitory effect towards the pepsin hydrolysis of Horseradish peroxidase. More on the design: species or system plant. A digest of the protocol:
(§2)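 Pepsin (10 µg ≙ 35 units, freshly prepared) was mixed with DMSO serial dilutions of inhibitor (1.00 mg/mL solution, 1:10 then 1:2 steps), with horseradish peroxidase as protein substrate. Mixtures were serially diluted 1:2 in 0.05 N HCl, and residual peroxidase was read with o-phenylenediamine/H₂O₂ in 0.2 M phosphate pH 6.5 (15 min, room temperature, OD 492 nm). Pepstatin A served as reference. IC50 was determined.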

Assay [2] deals with Pepsin A (Sus scrofa, UniProt P00791). Described as §1. Also noted: species or system plant. A digest of the protocol:
as §2

Pepsin A, sequence (P00791 whole entry): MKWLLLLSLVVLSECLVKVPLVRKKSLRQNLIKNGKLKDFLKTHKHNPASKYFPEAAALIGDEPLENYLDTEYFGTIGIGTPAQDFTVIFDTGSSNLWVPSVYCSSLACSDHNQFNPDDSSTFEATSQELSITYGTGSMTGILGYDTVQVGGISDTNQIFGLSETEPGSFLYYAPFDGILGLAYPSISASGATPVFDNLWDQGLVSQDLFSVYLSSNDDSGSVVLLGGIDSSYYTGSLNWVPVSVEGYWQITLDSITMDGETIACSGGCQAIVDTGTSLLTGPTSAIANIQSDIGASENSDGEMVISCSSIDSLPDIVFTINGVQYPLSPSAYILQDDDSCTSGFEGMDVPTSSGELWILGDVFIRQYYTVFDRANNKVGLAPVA

The molecule `CCCCCCC(O)[C@H](CC(C)C)NC(=O)[C@@H](NC(=O)[C@@H](NC(=O)C1CC1)C(C)C)C(C)C` (stereo not given in full) gave an IC50 in assay [1] of 4500 nM.
For `CCCCCCC(O)[C@H](CC(C)C)NC(=O)[C@@H](NC(=O)[C@@H](NC(=O)CCc1ccccc1)C(C)C)C(C)C` (stereo not given in full), in assay [2], half-maximal inhibition (IC50) was put at 730 nM.
Same read-out and setting: the figure for `CCCCCCC(O)[C@H](CC(C)C)NC(=O)[C@@H](NC(=O)[C@@H](NC(=O)CC(C)(C)C)C(C)C)C(C)C` (stereo not given in full) is 1100 nM; for `CCCCCCC(O)[C@H](CC(C)C)NC(=O)[C@@H](NC(=O)[C@@H](NC(=O)OCc1ccccc1)C(C)C)C(C)C` (stereo not given in full) it is 690 nM; for `CCCCCCC(O)[C@H](CC(C)C)NC(=O)[C@@H](NC(=O)[C@@H](NC(=O)CC)C(C)C)C(C)C` (stereo not given in full) it is 3200 nM.
In the case of `CCCCCCC(O)[C@H](CC(C)C)NC(=O)[C@@H](NC(=O)[C@@H](NC(=O)OC(C)(C)C)C(C)C)C(C)C` (stereo not given in full), inhibition in assay [2] was half-maximal at 210 nM (IC50).
On the same count and under the same terms, the result for `CCCCCCC(O)[C@H](CC(C)C)NC(=O)[C@@H](NC(=O)[C@@H](NC(=O)CC(C)C)C(C)C)C(C)C` (stereo not given in full) reads 920 nM; that for `CCCCCCC(O)[C@H](CC(C)C)NC(=O)[C@@H](NC(=O)[C@@H](NC(=O)C(C)C)C(C)C)C(C)C` (stereo not given in full), 3600 nM; that for `CCCCCCC(O)[C@H](CC(C)C)NC(=O)[C@@H](NC(=O)[C@@H](NC(=O)OC(C)C)C(C)C)C(C)C` (stereo not given in full), 1200 nM.
Take `CC(C)CC(=O)N[C@H](C(=O)N[C@H](C(=O)N[C@@H](CC(C)C)[C@@H](O)CC(=O)N[C@@H](C)C(=O)N[C@@H](CC(C)C)[C@@H](O)CC(=O)O)C(C)C)C(C)C` [PEPSTATIN]: in assay [1], the 50% inhibitory concentration (IC50) came out at 31 nM.
